Where no end group is shown, it is not given here. The star is where a group is joined. αGalNAc = CC(=O)N[C@@H]1[C@@H](O)[C@@H](O)[C@@H](CO)O[C@@H]1*
molecular target: K^b molecules (MHC class I H-2K^b) purified from EL-4 cells (mouse (endogenous in EL-4)); experiment: radioligand binding

Row | Molecule | IC50 [nM]
1 | SSSSFSSL | 509
2 | AAAAFAAL | 75
3 | AIIAS(αGalNAc)FAAL [AIIA(GalNac-O-ser)FAAL] | 4
4 | AIIASFAAL | 4
5 | AIIAAFAAL | 10
6 | AIIASFAAL (βGal-[1→3]-α-GalNAc-O-serine (TF antigen) at position 5) [AIIA(βGal-[1→3]-α-GalNAc-O-ser)FAAL] | 4
7 | GGGGFGGL | 53000

molecular target: K^b molecules (Mus musculus, UniProt P01901); experiment: not given; assay type: binding, murine
Method in brief: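 Kb was affinity-purified from filtered Nonidet P-40 lysates of EL-4 cells. 5–10 nM Kb was incubated with a 125I-labelled known Kb-binding peptide plus test compound for 48 h in PBS with 0.05% Nonidet P-40 and protease inhibitors. Bound and free peptide were separated by gel filtration on TSK columns. IC50 is the amount inhibiting 50% of radioligand binding.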

Row | Molecule | IC50 [nM]
8 | GGGGFGGL [GGGGFGGL] | 53000
9 | AIAAAFAAL [AIAAAFAAL] | 240
10 | AAAAAFAAL [AAAAAFAAL] | 610
11 | AIIAAFAAL [AIIAAFAAL] | 10
12 | AAAAFAAL [AAAAFAAL] | 75
13 | AAIAAFAAL [AAIAAFAAL] | 90
14 | SSSSFSSL [SSSSFSSL] | 509

— PMC2213299 (The Journal of Experimental Medicine, 2004)
